Source: ChEMBL document CHEMBL1125626, “Synthesis and structure-activity relationship of new cephalosporins with amino heterocycles at C-7. Dependence of the antibacterial spectrum and beta-lactamase stability on the pKa of the C-7 heterocycle” (1991)
Values after ≈ are worked out from the molar mass of the structure shown.

Columns and labels:
Enterobacter cloacae [1] = test: Minimum inhibitory concentration against Enterobacter cloacae P99 (inoculum, 10e4 cfu per spot)(type I lactamase producer); type: functional
Outline: (§1)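 MIC in µg/mL, determined in Jewell and Permain growth medium with spot inoculation at 10^4 cfu per spot. P99 is described as a constitutive type I lactamase producer.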

Staphylococcus aureus [2] = test: Minimum inhibitory concentration against Staphylococcus aureus A6 (inoculum, 10e5 cfu per spot); type: functional
Outline: (§2)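 MIC in µg/mL, determined in Jewell and Permain growth medium with spot inoculation at 10^5 cfu per spot.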

Escherichia coli [3] = test: Minimum inhibitory concentration against Escherichia coli DCO (inoculum, 10e4 cfu per spot); type: functional; outline: as §1
Serratia marcescens = test: Minimum inhibitory concentration against Serratia marcescens A16 (inoculum, 10e5 cfu per spot); type: functional; outline: as §2
Escherichia coli [4] = test: Minimum inhibitory concentration against Escherichia coli X4 (inoculum, 10e4 cfu per spot)
Pseudomonas aeruginosa = test: Minimum inhibitory concentration against Pseudomonas aeruginosa A21 (inoculum, 10e5 cfu per spot); type: functional; outline: as §2
Escherichia coli [5] = test: Minimum inhibitory concentration against Escherichia coli A8 (inoculum, 10e5 cfu per spot); type: functional; outline: as §2
Klebsiella aerogenes [6] = test: Minimum inhibitory concentration against Klebsiella aerogenes X5L (inoculum, 10e4 cfu per spot); type: functional; outline: as §1
Streptococcus pyogenes = test: Minimum inhibitory concentration against Streptococcus pyogenes (inoculum, 10e5 cfu per spot) A1; type: functional; outline: as §2
Enterobacter cloacae [7] = test: Minimum inhibitory concentration against Enterobacter cloacae P99 (inoculum, 10e4 cfu per spot); type: functional; outline: as §1
Staphylococcus aureus [8] = test: Minimum inhibitory concentration against Staphylococcus aureus A4 (inoculum, 10e5 cfu per spot); type: functional; outline: as §2
Escherichia coli [9] = test: Minimum inhibitory concentration against Escherichia coli DC2 (inoculum, 10e4 cfu per spot); type: functional; outline: as §1
Enterobacter cloacae [10] = test: Minimum inhibitory concentration against Enterobacter cloacae A13 (inoculum, 10e5 cfu per spot); type: functional; outline: as §2
Escherichia coli [11] = test: Minimum inhibitory concentration against Escherichia coli TEM X3 (inoculum, 10e4 cfu per spot)(TEM I type lactamase producer)
Klebsiella pneumoniae = test: Minimum inhibitory concentration against Klebsiella pneumoniae A24 (inoculum, 10e5 cfu per spot); type: functional; outline: as §2
Proteus mirabilis = test: Minimum inhibitory concentration against Proteus mirabilis A18 (inoculum, 10e5 cfu per spot); type: functional; outline: as §2
Klebsiella aerogenes [12] = test: Minimum inhibitory concentration against Klebsiella aerogenes X6 (inoculum, 10e4 cfu per spot); type: functional; outline: as §1
Proteus vulgaris = test: Minimum inhibitory concentration against Proteus vulgaris Pv9 (inoculum, 10e5 cfu per spot)

SMILES | MIC (Enterobacter cloacae [1]) [µg/mL] | MIC (Staphylococcus aureus [2]) [µg/mL] | MIC (Escherichia coli [3]) [µg/mL] | MIC (Serratia marcescens) [µg/mL] | MIC (Escherichia coli [4]) [µg/mL] | MIC (Pseudomonas aeruginosa) [µg/mL] | MIC (Escherichia coli [5]) [µg/mL] | MIC (Klebsiella aerogenes [6]) [µg/mL] | MIC (Streptococcus pyogenes) [µg/mL] | MIC (Enterobacter cloacae [7]) [µg/mL] | MIC (Staphylococcus aureus [8]) [µg/mL] | MIC (Escherichia coli [9]) [µg/mL] | MIC (Enterobacter cloacae [10]) [µg/mL] | MIC (Escherichia coli [11]) [µg/mL] | MIC (Klebsiella pneumoniae) [µg/mL] | MIC (Proteus mirabilis) [µg/mL] | MIC (Klebsiella aerogenes [12]) [µg/mL] | MIC (Proteus vulgaris) [µg/mL]
CC(=O)OCC1=C(C(=O)OC(c2ccccc2)c2ccccc2)N2C(=O)[C@@H](Nc3nc4cc(CC#N)ccc4[nH]3)C2SC1 (some centres not stated) | 256 (≈ 431 µM) | 1 (≈ 1.68 µM) | 0.5 (≈ 0.842 µM) | 64 (≈ 108 µM) | 0.25 (≈ 0.421 µM) | > 256 | 0.5 (≈ 0.842 µM) | 128 (≈ 216 µM) | 0.5 (≈ 0.842 µM) | 1 (≈ 1.68 µM) | 256 (≈ 431 µM) | < 0.03 | > 256 | 4 (≈ 6.74 µM) | 0.5 (≈ 0.842 µM) | 64 (≈ 108 µM) | 0.5 (≈ 0.842 µM) | > 256
CC(=O)OCC1=C(C(=O)OC(c2ccccc2)c2ccccc2)N2C(=O)[C@@H](NC3=NCCN3)C2SC1 (some centres not stated) | 64 (≈ 126 µM) | > 256 | 32 (≈ 63.2 µM) | 256 (≈ 505 µM) | 32 (≈ 63.2 µM) | > 256 | 32 (≈ 63.2 µM) | 64 (≈ 126 µM) | 32 (≈ 63.2 µM) | 32 (≈ 63.2 µM) | > 256 | 2 (≈ 3.95 µM) | 64 (≈ 126 µM) | 32 (≈ 63.2 µM) | 64 (≈ 126 µM) | 256 (≈ 505 µM) | 64 (≈ 126 µM) | > 256
Cn1nnnc1SCC1=C(C(=O)OC(c2ccccc2)c2ccccc2)N2C(=O)[C@@H](Nc3nc4ccccc4[nH]3)C2SC1 (some centres not stated) | 64 (≈ 105 µM) | 4 (≈ 6.55 µM) | 0.5 (≈ 0.819 µM) | 64 (≈ 105 µM) | 0.5 (≈ 0.819 µM) | > 128 | 0.5 (≈ 0.819 µM) | 128 (≈ 210 µM) | 0.5 (≈ 0.819 µM) | 0.5 (≈ 0.819 µM) | 128 (≈ 210 µM) | 0.016 (≈ 0.0262 µM) | > 128 | 4 (≈ 6.55 µM) | 0.5 (≈ 0.819 µM) | 0.25 (≈ 0.409 µM) | 2 (≈ 3.27 µM) | 8 (≈ 13.1 µM)
CO/N=C(\C(=O)N[C@@H]1C(=O)N2C(C(=O)O)=C(COC(C)=O)CS[C@H]12)c1csc(N)n1 [CEFOTAXIME] | 32 (≈ 70.3 µM) | 4 (≈ 8.78 µM) | 0.03 (≈ 0.0659 µM) | 0.25 (≈ 0.549 µM) | 0.06 (≈ 0.132 µM) | 128 (≈ 281 µM) | 0.25 (≈ 0.549 µM) | 4 (≈ 8.78 µM) | 0.03 (≈ 0.0659 µM) | 0.03 (≈ 0.0659 µM) | 32 (≈ 70.3 µM) | 0.002 (≈ 0.00439 µM) | 256 (≈ 562 µM) | 0.06 (≈ 0.132 µM) | 0.06 (≈ 0.132 µM) | 0.06 (≈ 0.132 µM) | 0.06 (≈ 0.132 µM) | 0.5 (≈ 1.1 µM)
CC(=O)OCC1=C(C(=O)OC(c2ccccc2)c2ccccc2)N2C(=O)[C@@H](Nc3nc4cc(O)ccc4[nH]3)C2SC1 (some centres not stated) | 128 (≈ 224 µM) | 4 (≈ 7.01 µM) | 0.12 (≈ 0.21 µM) | 256 (≈ 449 µM) | 0.12 (≈ 0.21 µM) | > 256 | 0.12 (≈ 0.21 µM) | 64 (≈ 112 µM) |  | 0.12 (≈ 0.21 µM) | 16 (≈ 28 µM) | 0.016 (≈ 0.028 µM) | 128 (≈ 224 µM) | 1 (≈ 1.75 µM) | 2 (≈ 3.5 µM) | 0.5 (≈ 0.876 µM) | 0.5 (≈ 0.876 µM) | 32 (≈ 56.1 µM)
CC(=O)OCC1=C(C(=O)OC(c2ccccc2)c2ccccc2)N2C(=O)[C@@H](Nc3nc4cscc4[nH]3)C2SC1 (some centres not stated) | > 256 | 4 (≈ 7.13 µM) | 1 (≈ 1.78 µM) | > 256 | 0.5 (≈ 0.892 µM) | > 256 | 8 (≈ 14.3 µM) | 128 (≈ 228 µM) | 2 (≈ 3.57 µM) | 1 (≈ 1.78 µM) | 32 (≈ 57.1 µM) | 0.06 (≈ 0.107 µM) | > 256 | 4 (≈ 7.13 µM) | 16 (≈ 28.5 µM) | 32 (≈ 57.1 µM) | 2 (≈ 3.57 µM) | 
CO[C@@]1(Nc2nc3ccccc3[nH]2)C(=O)N2C(C(=O)OC(c3ccccc3)c3ccccc3)=C(COC(C)=O)CSC21 (some centres not stated) | > 256 | > 256 | > 256 | > 256 | > 256 | > 256 | > 256 | > 256 | > 256 | > 256 | > 256 | > 256 | > 256 | > 256 | > 256 | > 256 | > 256 | 
CC1=C(C(=O)OC(c2ccccc2)c2ccccc2)N2C(=O)[C@@H](NC3=NCCN3C)C2SC1 (some centres not stated) | 128 (≈ 277 µM) | > 200 | 128 (≈ 277 µM) | > 200 | 128 (≈ 277 µM) | > 200 | 40 (≈ 86.5 µM) | > 200 | > 200 | 64 (≈ 138 µM) | > 200 | 32 (≈ 69.2 µM) | > 200 | 128 (≈ 277 µM) | 40 (≈ 86.5 µM) | > 200 | 128 (≈ 277 µM) | 
CC(=O)OCC1=C(C(=O)OC(C)(C)C)N2C(=O)[C@@H](Nc3nc4cc([N+](=O)[O-])ccc4[nH]3)C2SC1 (some centres not stated) | > 200 | 1 (≈ 2.04 µM) | 128 (≈ 261 µM) | > 200 | > 200 | > 200 | 40 (≈ 81.7 µM) | > 200 | 1 (≈ 2.04 µM) | 64 (≈ 131 µM) | 200 (≈ 409 µM) | 8 (≈ 16.3 µM) | 40 (≈ 81.7 µM) | > 200 | 40 (≈ 81.7 µM) | 40 (≈ 81.7 µM) | > 200 | 

More lines, in order of falling MIC (Enterobacter cloacae [1]), values ahead:

MIC (Enterobacter cloacae [1]) [µg/mL] | MIC (Staphylococcus aureus [2]) [µg/mL] | MIC (Escherichia coli [3]) [µg/mL] | MIC (Serratia marcescens) [µg/mL] | MIC (Escherichia coli [4]) [µg/mL] | MIC (Pseudomonas aeruginosa) [µg/mL] | MIC (Escherichia coli [5]) [µg/mL] | MIC (Klebsiella aerogenes [6]) [µg/mL] | MIC (Streptococcus pyogenes) [µg/mL] | MIC (Enterobacter cloacae [7]) [µg/mL] | MIC (Staphylococcus aureus [8]) [µg/mL] | MIC (Escherichia coli [9]) [µg/mL] | MIC (Enterobacter cloacae [10]) [µg/mL] | MIC (Escherichia coli [11]) [µg/mL] | MIC (Klebsiella pneumoniae) [µg/mL] | MIC (Proteus mirabilis) [µg/mL] | MIC (Klebsiella aerogenes [12]) [µg/mL] | MIC (Proteus vulgaris) [µg/mL] | SMILES
32 (≈ 69.6 µM) | 2 (≈ 4.35 µM) | 0.06 (≈ 0.131 µM) | 256 (≈ 557 µM) | 0.06 (≈ 0.131 µM) | > 256 | 0.25 (≈ 0.544 µM) | 8 (≈ 17.4 µM) | 1 (≈ 2.18 µM) | 0.06 (≈ 0.131 µM) | 32 (≈ 69.6 µM) | 0.03 (≈ 0.0653 µM) | 256 (≈ 557 µM) | 1 (≈ 2.18 µM) | 0.5 (≈ 1.09 µM) | 32 (≈ 69.6 µM) | 0.12 (≈ 0.261 µM) | 128 (≈ 279 µM) | CC(=O)OCC1=C(C(=O)OC(C)(C)C)N2C(=O)[C@@H](Nc3nc4cc(N)ccc4[nH]3)C2SC1 (some centres not stated)
8 (≈ 14.6 µM) | > 256 | 2 (≈ 3.64 µM) | 16 (≈ 29.1 µM) | 4 (≈ 7.28 µM) | > 256 | 4 (≈ 7.28 µM) | 8 (≈ 14.6 µM) | 64 (≈ 116 µM) | 4 (≈ 7.28 µM) | > 256 | 2 (≈ 3.64 µM) | > 256 | 4 (≈ 7.28 µM) | 16 (≈ 29.1 µM) | > 256 | 8 (≈ 14.6 µM) |  | CC1=C(C(=O)OC(c2ccccc2)c2ccccc2)N2C(=O)[C@@H](NC3=NC(c4ccc(C#N)cc4)CN3)C2SC1 (some centres not stated)
2 (≈ 3.81 µM) | > 256 | 1 (≈ 1.91 µM) |  | 1 (≈ 1.91 µM) | > 256 | 2 (≈ 3.81 µM) | 8 (≈ 15.2 µM) | 256 (≈ 488 µM) | 1 (≈ 1.91 µM) | > 256 | 0.5 (≈ 0.953 µM) | 2 (≈ 3.81 µM) | 1 (≈ 1.91 µM) | 4 (≈ 7.62 µM) | > 256 | 2 (≈ 3.81 µM) | > 256 | CC1=C(C(=O)OC(c2ccccc2)c2ccccc2)N2C(=O)[C@@H](NC3=NC(c4ccccc4)CN3)C2SC1 (some centres not stated)
0.06 (≈ 0.184 µM) | 16 (≈ 49.2 µM) | 0.03 (≈ 0.0922 µM) | 128 (≈ 393 µM) | 0.03 (≈ 0.0922 µM) | > 256 | 0.06 (≈ 0.184 µM) | 4 (≈ 12.3 µM) | 16 (≈ 49.2 µM) | 0.03 (≈ 0.0922 µM) | > 256 | 0.004 (≈ 0.0123 µM) | 0.25 (≈ 0.768 µM) | 1 (≈ 3.07 µM) | 0.03 (≈ 0.0922 µM) | 32 (≈ 98.3 µM) | 0.12 (≈ 0.369 µM) | 64 (≈ 197 µM) | CC1(C)S[C@@H]2[C@H](/N=C/N3CCCCCC3)C(=O)N2[C@H]1C(=O)O [AMDINOCILLIN]
